Data as given in ChEMBL document CHEMBL3244028, “Synthesis and antiinflammatory activity of 6,11-dihydro-11-oxodibenzo[b,e]thiepinalkanoic acids and related compounds” (J Med Chem, 1978).

How the values were obtained:
Rattus norvegicus [1] = experiment: Antiinflammatory activity in rat assessed as inhibition of carrageenan-induced paw edema compound administered orally 1 hr prior challenge relative to phenylbutazone; type: functional
Procedure, shortened: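 Female rats, 80-90 g, given test agent in "Government diluting fluid" 1 h before carrageenan injection into one hind paw. Rats killed 4 h after dosing; both hind paws excised and weighed. Potency relative to phenylbutazone read from dose-response plots of percent weight increase of inflamed over noninflamed paw. Usually at least three doses, six rats per dose.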

Mus musculus = experiment: Analgesic activity in mouse assessed as inhibition of phenylquinone-induced writhing administered orally 20 mins prior challenge relative to aspirin; type: functional
Procedure, shortened: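 Male mice, 18-20 g, dosed orally in "Government diluting fluid" vehicle, then given phenylquinone intraperitoneally 20 min later. Writhing observed over the following 10 min. Eight to ten mice per dose. Potency relative to aspirin taken from dose-response plots.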

Rattus norvegicus [2] = experiment: Antiinflammatory activity in rat assessed as inhibition of cotton pellet granuloma at 0.5 to 4 mg/kg/day, po administered for 7 days starting same day of challenge measured on day 7 relative to indomethacin; type: functional
Procedure, shortened: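 Cotton pellet granuloma in rats, by a modification of Meier's method. Vehicle "Government diluting fluid".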

Rattus norvegicus [3] = experiment: Antiinflammatory activity in rat arthritis model assessed as inhibition of Freund's adjuvant-induced swelling compound administered orally bid for 17 days starting on day 1 of challenge measured on day 18 relative to naproxen; type: functional
Canis familiaris = experiment: Toxicity in dog assessed as emesis at 5 mg/kg, po administered as single dose; type: organism-based, Canis lupus familiaris; set-up: dose 5 mg/kg, route oral; settings: in vivo
Procedure, shortened: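 Dogs given one oral dose (5, 10 or 30 mg/kg). Animals watched for signs of gastrointestinal intolerance, including emesis.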

Rattus norvegicus [4] = species on record: Rattus norvegicus; experiment: Toxicity in rat assessed as gastric irritation (erosion) in starved rats; settings: in vivo

| SMILES | fold change (FC) (Rattus norvegicus [1]) | fold change (FC) (Mus musculus) | fold change (FC) (Rattus norvegicus [2]) | fold change (FC) (Rattus norvegicus [3]) | Activity (Canis familiaris) | ED50 (Rattus norvegicus [4]) [mg/kg] |
| --- | --- | --- | --- | --- | --- | --- |
| O=C(O)Cc1ccc2c(c1)C=Cc1ccccc1O2 | <0.4 | 0.3 |  |  |  |  |
| O=C(O)Cc1ccc2c(c1)C(=O)c1ccccc1CS2 | 0.3 | 1.5 |  |  |  |  |
| C1CCC(NC2CCCCC2)CC1.CCC(C(=O)O)c1ccc2c(c1)SCc1ccccc1C2=O (stereo not given) | 20 | 4 |  |  |  |  |
| O=C(O)Cc1ccc2c(c1)SCc1ccccc1C2 | 2 | 1 |  |  |  |  |
| O=C(O)Cc1ccc2c(c1)S(=O)(=O)Cc1ccccc1C2=O | <0.2 | 0.2 |  |  |  |  |
| O=C(O)Cc1cccc2c1SCc1ccccc1C2=O | <0.4 |  |  |  |  |  |
| O=C(O)Cc1ccc2c(c1)CSc1ccccc1C2=O | 1 | 1 |  |  |  |  |
| C1CCC(NC2CCCCC2)CC1.CC(C(=O)O)c1ccc2c(c1)CSc1ccccc1C2=O (stereo not given) | 2 | 2.5 |  |  |  |  |
| O=C(O)Cc1ccc2c(c1)SCc1sccc1C2=O | 4 | 4 |  |  |  |  |
| O=C(O)Cc1ccc2c(c1)CC(=O)c1ccccc1S2 | 0.4 | 1 |  |  |  |  |
| O=C(O)Cc1ccc2c(c1)C=Cc1ccccc1S2 | 2 | <1 |  |  |  |  |
| O=C(O)Cc1ccc2c(c1)CCc1ccccc1S2 | 7 | 3 | 0.07 | 0.5 |  |  |
| O=C(O)Cc1ccc2c(c1)C=Cc1ccccc1S2(=O)=O | 0.4 | 0.4 |  |  |  |  |
| O=C(O)Cc1ccc2c(c1)CCc1ccccc1S2(=O)=O | 0.4 | 1 |  |  |  |  |
| O=C(O)Cc1ccc2c(c1)CC(=O)c1ccccc1O2 | <0.6 | <0.2 |  |  |  |  |
| O=C(O)Cc1ccc2c(c1)CCc1ccccc1O2 | 0.4 | 1 |  |  |  |  |
| O=C(O)Cc1ccc2c(c1)Sc1ccccc1C(=O)C2 | 0.4 | 1 |  |  |  |  |
| O=C(O)Cc1ccc2c(c1)Sc1ccccc1C=C2 | <0.2 | <1 |  |  |  |  |
| O=C(O)Cc1ccc2c(c1)Sc1ccccc1CC2 | 0.2 | 2 |  |  |  |  |
| CC(C(=O)O)c1ccc2c(c1)SCc1ccccc1C2=O (racemic) | 115 | 20 | 2 | 70 | Toxic | 2 |
| O=C(O)Cc1ccc2c(c1)SCc1ccccc1C2O (racemic) | <1 | <0.3 |  |  |  |  |
| O=C(O)Cc1ccc2c(c1)[S+]([O-])Cc1ccccc1C2=O (racemic) | 0.5 | <=0.5 |  |  |  |  |
| CC(C(=O)O)c1ccc2c(c1)SCc1sccc1C2=O (racemic) | 13 | 20 |  |  |  |  |
| C1CCC(NC2CCCCC2)CC1.CC(C(=O)O)c1ccc2c(c1)CCc1ccccc1S2 (racemic) | 3 | 5 |  |  |  |  |
| O=C(O)Cc1ccc2c(c1)CCc1ccccc1[S+]2[O-] (racemic) | <=0.2 | 0.8 |  |  |  |  |
| O=C(O)Cc1ccc2c(c1)SCc1ccccc1C2=O [TIOPINAC] | 40 | 14 | 0.8 | 10 | Non-toxic |  |
